Columns and labels:
Aromatase = molecular target: T1, Aromatase (Homo sapiens, UniProt P11511)
T1 sequence (P11511 whole entry): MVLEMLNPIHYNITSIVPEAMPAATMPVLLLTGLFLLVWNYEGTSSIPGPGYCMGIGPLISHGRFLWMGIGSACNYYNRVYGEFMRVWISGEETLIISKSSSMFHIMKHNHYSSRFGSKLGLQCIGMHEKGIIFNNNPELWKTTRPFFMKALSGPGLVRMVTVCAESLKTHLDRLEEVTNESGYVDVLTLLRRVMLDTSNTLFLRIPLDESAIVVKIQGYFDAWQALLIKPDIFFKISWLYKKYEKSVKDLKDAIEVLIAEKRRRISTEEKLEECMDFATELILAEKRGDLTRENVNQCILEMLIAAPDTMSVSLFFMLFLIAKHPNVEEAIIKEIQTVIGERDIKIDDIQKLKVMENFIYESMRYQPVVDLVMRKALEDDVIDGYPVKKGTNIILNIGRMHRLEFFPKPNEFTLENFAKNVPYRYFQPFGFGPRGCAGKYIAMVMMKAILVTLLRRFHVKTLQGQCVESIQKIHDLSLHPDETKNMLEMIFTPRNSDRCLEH

[1] = Cytotoxicity against mouse Hepa-1c1c7 cells after 72 hrs by sulforhodamine B assay; format: functional, cell-based; conditions: Hepa-1c1c7, 72 h
In short: (§1)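 Cells seeded at 5.0×10^4 cells/mL in 96-well plates, given compound in 10% DMSO (10 µL) for final 0–20 µg/mL, 72 h incubation; zero-day control plate 30 min at 37 °C. Fixed with cold 50% TCA 30 min at 4 °C, stained 0.4% sulforhodamine B in 1% acetic acid 30 min, dye solubilized in 10 mM Tris base pH 10, absorbance 515 nm.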

[2] = molecular target: T2, Ribosyldihydronicotinamide dehydrogenase [quinone] (Homo sapiens, UniProt P16083); assay: Inhibition of human quinone reductase 2 expressed in Escherichia coli BL21(DE3) incubated at 23 degC by MTT assay
T2 sequence (P16083 whole entry): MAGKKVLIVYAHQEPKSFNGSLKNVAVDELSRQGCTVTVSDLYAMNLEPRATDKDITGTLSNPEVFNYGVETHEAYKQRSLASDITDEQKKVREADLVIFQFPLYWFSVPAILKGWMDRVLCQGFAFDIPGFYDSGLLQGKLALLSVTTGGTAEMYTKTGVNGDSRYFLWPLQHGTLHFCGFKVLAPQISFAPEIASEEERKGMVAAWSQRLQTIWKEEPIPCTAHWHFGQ

MCF7 = assay: Cytotoxicity against human MCF7 cells after 72 hrs by sulforhodamine B assay; format: functional, cell-based; conditions: MCF7, 72 h
In short: as §1

[3] = Cytotoxicity against human Lu cells after 72 hrs by sulforhodamine B assay; format: functional, cell-based
In short: as §1

LNCaP = assay: Cytotoxicity against human LNCAP cells after 72 hrs by sulforhodamine B assay; format: functional, cell-based
In short: as §1

Row | IC50 (Aromatase) [µM] | IC50 [2] [µM] | Compound | IC50 [1] [µM] | IC50 (MCF7) [µM] | IC50 [3] [µM] | IC50 (LNCaP) [µM]
1 | > 126 | > 500 | Cc1cc(=O)[nH]c2ccccc12 | > 126 | > 126 | > 126 | > 126
2 | 0.1 | 10.8 | COc1cc(OC)c2c(c(C)cc(=O)n2C)c1OC | 70.7 | > 76 | 68.5 | > 76
3 | > 98.4 | > 500 | Cc1cc(=O)n(C)c2c1C(=O)C=CC2=O | 54.1 | 60.5 | 49.2 | 58.1
4 | 5.76 | 9.3 | COc1ccc2c(C)cc(=O)n(C)c2c1OC | > 85.8 | > 85.8 | > 85.8 | > 85.8
5 | > 106 | 24.1 | COc1cccc2c(C)cc(=O)[nH]c12 | > 106 | > 106 | > 106 | > 106
6 | 18.5 | 10 | COc1cc2c(C)cc(=O)[nH]c2c(OC)c1OC | > 80.3 | > 80.3 | > 80.3 | > 80.3
7 | 0.76 | > 500 | COc1c(OC)c(OC)c2c(c(C)cc(=O)n2C)c1OC | > 68.2 | > 68.2 | > 68.2 | > 68.2
8 | > 91.3 | 8.8 | COc1cc(OC)c2[nH]c(=O)cc(C)c2c1 | > 91.3 | > 91.3 | > 91.3 | > 91.3
9 | > 98.5 | 10.8 | Cc1cc(=O)[nH]c2c3c(ccc12)OCO3 | > 98.5 | > 98.5 | > 98.5 | > 98.5
10 | 0.96 | 4.1 | COc1ccc(OC)c2c1c(C)cc(=O)n2C | > 85.7 | > 85.7 | > 85.7 | > 85.7
11 | 2.72 | 7 | COc1cc2c(C)cc(=O)n(C)c2c(OC)c1OC | > 76 | > 76 | > 76 | > 76
12 | 1.25 | 6.2 | Cc1cc(=O)n(C)c2c3c(ccc12)OCO3 | > 92.1 | > 92.1 | > 92.1 | > 92.1
13 | 0.96 | 1.9 | COc1cc(OC)c2c(c1)c(C)cc(=O)n2C | > 85.8 | > 85.8 | > 85.8 | > 85.8
14 | 14.8 | 6 | COc1cc(OC)c2[nH]c(=O)cc(C)c2c1OC | 34.5 | 43 | 35.3 | 45.8
15 | 5.68 | > 500 | COc1c(OC)c(OC)c2c(C)cc(=O)[nH]c2c1OC | > 71.7 | > 71.7 | > 71.7 | > 71.7
16 | 31.5 | 29.3 | COc1ccc2c(C)cc(=O)[nH]c2c1OC | > 91.3 | > 91.3 | > 91.3 | > 91.3
17 | 2.02 | 5.8 | COc1cccc2c(C)cc(=O)n(C)c12 | > 98.5 | > 98.5 | > 98.5 | > 98.5
18 | > 116 | 18.2 | Cc1cc(=O)n(C)c2ccccc12 | > 116 | > 116 | > 116 | > 116
19 | 3.92 | 54.1 | COc1cc(=O)n(C)c2c3c(ccc12)OCO3 [CASIMIROIN] | > 85.8 | > 85.8 | > 85.8 | > 85.8

Row | Compound | IC50 (Aromatase) [µM] | IC50 [2] [µM] | IC50 [1] [µM] | IC50 (MCF7) [µM] | IC50 [3] [µM] | IC50 (LNCaP) [µM]
20 | COc1ccc(OC)c2c(C)cc(=O)[nH]c12 | 26.8 | 10.8 | > 91.2 | > 91.2 | > 91.2 | > 91.2
